Reference: PubChem BioAssay AID492985 (Sanford-Burnham Center for Chemical Genomics, 2010)

Molecular target: Apelin receptor (Homo sapiens) (UniProt P35414)
Assay: apelin receptor activation by small molecules – cell-based, CHO-K1 AGTRL-1, PathHunter luminescence, set 3, SAR follow-up (AID 492985)
Details: CHO-K1 APJ beta-arrestin PathHunter
In short: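 Test system: CHO-K1 AGTRL-1 (APJ) PathHunter β-arrestin cell line / Schedule: compound exposure 90 min at 25 °C, detection reagent 60 min / Technique: luminescence from β-gal fragment complementation upon β-arrestin recruitment / Benchmarks: apelin-13 positive control, 30 nM in dispensed solution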

Apelin receptor (Homo sapiens), sequence (P35414 whole entry, looked up): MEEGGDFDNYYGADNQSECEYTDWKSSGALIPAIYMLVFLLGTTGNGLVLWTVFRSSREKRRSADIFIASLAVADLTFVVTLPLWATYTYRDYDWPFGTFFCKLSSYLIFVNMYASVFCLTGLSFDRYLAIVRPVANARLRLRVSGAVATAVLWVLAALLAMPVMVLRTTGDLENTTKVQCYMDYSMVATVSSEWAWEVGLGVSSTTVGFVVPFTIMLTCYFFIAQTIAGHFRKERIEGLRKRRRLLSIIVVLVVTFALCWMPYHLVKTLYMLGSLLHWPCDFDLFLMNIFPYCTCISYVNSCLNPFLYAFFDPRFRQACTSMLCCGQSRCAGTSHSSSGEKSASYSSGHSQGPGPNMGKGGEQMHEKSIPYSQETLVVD

EC50 [µM]	SMILES
5.56	CC1=CC(=O)C(C(C)C)=C/C1=N/OS(=O)(=O)c1ccc(C(C)C)cc1
3.52	CC1=CC(=O)C(C(C)C)=C/C1=N/OS(=O)(=O)c1ccc(C#N)cc1
7.15	CC1=CC(=O)C(C(C)C)=C/C1=N/OS(=O)(=O)c1ccc(F)cc1
